ERAP1 inh: blocks human ERAP1 aminopeptidase activity | hit rate 0.15% among 340,000 | recombinant ERAP1, Leu-AMC fluorescence, 60 min | Q9NZ08 | inhibition, % at 10.7 µM | AID 652197;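 active means mean replicate inhibition of at least 30%, or all replicates individually reaching that 30% level; inactive means mean below 30% and not every replicate reaching it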
FGF22 binding: binders of recombinant human FGF22 by thermal shift. Q9HCT0. SYPRO orange fluorescence; percent of sucrose octasulfate shift, DMSO zero. activity (Tm shift, normalised), % at 9.99 µM. hit rate 1.5% among 340,000;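 active means mean Tm shift, scaled 0 neutral to 100 positive control, at about 1.3% or above, every replicate too, limit read from the data; inconclusive means no clear call, values can overlap the other calls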
Target sequence (Q9HCT0 whole entry, looked up): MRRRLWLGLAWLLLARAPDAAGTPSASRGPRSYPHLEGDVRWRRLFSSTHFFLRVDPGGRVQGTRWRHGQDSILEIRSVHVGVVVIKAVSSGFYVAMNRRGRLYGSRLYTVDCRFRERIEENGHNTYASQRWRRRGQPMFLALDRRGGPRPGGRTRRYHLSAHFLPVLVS
SIRT5 inh: sirtuin-5 (human) deacylase inhibition | inhibition, % at 15 µM | hit rate 1.1% among 330,000 | Q9NXA8 | AID 652115 | Purified SirT5, succinyl-peptide AMC, trypsin-coupled fluorescence; in the data active means inhibition above about 15%; inconclusive means no clear call, values can overlap the other calls
Target sequence (Q9NXA8 whole entry, looked up): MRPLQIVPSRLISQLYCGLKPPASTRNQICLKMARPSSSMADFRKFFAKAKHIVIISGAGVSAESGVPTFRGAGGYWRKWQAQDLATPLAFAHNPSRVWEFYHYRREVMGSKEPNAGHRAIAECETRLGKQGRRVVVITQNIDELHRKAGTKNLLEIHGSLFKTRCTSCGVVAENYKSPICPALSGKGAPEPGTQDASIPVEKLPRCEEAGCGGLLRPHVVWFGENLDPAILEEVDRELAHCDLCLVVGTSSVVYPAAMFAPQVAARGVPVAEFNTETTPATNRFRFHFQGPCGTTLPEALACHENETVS
PGC1a acetyl inh: lowers PGC1a acetylation signal in U2OS cells. inhibition, % at 15.6 µM. AID 651687. AlphaScreen anti-acetyl-lysine; with virally co-expressed GCN5 acetyltransferase. hit rate 0.17% among 350,000;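 active means every replicate shows inhibition of at least 40%; inconclusive means mean inhibition at least 40% but some replicate below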
FN deposition inh: fibronectin deposition inhibition; AH1F fibroblasts, Alexa488-fibronectin deposition fluorescence, overnight; inhibition, % at 12.6 µM; hit rate 0.086% among 350,000; AID 743247;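 active means mean inhibition across replicates of 30% or more, regardless of how many single replicates reach that level; inconclusive means mean under 30% yet at least half of replicates reach 30%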
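Material: AH1F fibroblast monolayer depositing Alexa488-labelled fibronectin into matrix / Amount: 10000 AH1F cells per well / Signal: fluorescence 485/525 nm / Medium: DMEM, 2% serum / Compound: single dose, pinned / Incubation: 1 h cell adhesion before compound, then overnight fibronectin incubation / Reagent: Alexa488-FN, 24 nM final / Read-out: inhibition of fibronectin deposition signal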
Large screens that a line does not name were inactive. The list is not random: actives were taken first. Their share in the collection is about 2.2%.

CCCC#Cc1ccc2c(c1)O[C@H](CN(C)C(=O)c1ccccc1F)[C@@H](C)CN([C@H](C)CO)S2(=O)=O	none
COC(=O)c1c(C)[nH]c(O)c1C=Nc1ccc(C(C)C)cc1	none (no result: ERAP1 inh, FGF22 binding, SIRT5 inh)
C[C@H]1CCCCO[C@@H](CN(C)Cc2ccccc2)[C@@H](C)CN([C@@H](C)CO)C(=O)c2cc(NC(=O)c3ccncc3)ccc2O1	none
O=C(CCCOc1ccccc1)N1CCN(S(=O)(=O)c2ccc(Cl)cc2)CC1	none
Cc1cc(C(=O)COC(=O)/C=C/c2ccc(F)cc2)c(C)n1C	none (no result: PGC1a acetyl inh)
C[C@@H]1CCCCO[C@@H](CN(C)C(=O)Cc2ccccc2)[C@@H](C)CN([C@H](C)CO)C(=O)c2cc(NC(=O)c3ccncc3)ccc2O1	none (no result: FN deposition inh)
CNCCC(Oc1ccccc1OC)c1ccccc1 (stereo not given)	SIRT5 inh 22
CCNC(=S)Nc1ccc(C)c(S(=O)(=O)Nc2ccccc2OC)c1	none (no result: PGC1a acetyl inh)
CCC(=O)N1CCN(c2ccc(NC(=O)c3ccc(Br)o3)cc2)CC1	FGF22 binding 43.8 (no result: PGC1a acetyl inh)
COc1ccc2c3c([nH]c2c1)[C@@H](CO)N(C(=O)Nc1ccc(F)cc1)CC31CCN(CC2CC2)CC1	none (no result: PGC1a acetyl inh, FN deposition inh)
CC(C)NC(=O)N(C)C[C@@H]1Oc2ccc(NC(=O)CCCCCC(=O)Nc3ccccc3N)cc2C(=O)N([C@@H](C)CO)C[C@@H]1C	none (no result: SIRT5 inh, FN deposition inh)
O=C(Nc1cccnc1)c1ccc(-c2cc(Cl)ccc2Cl)o1	FGF22 binding 43.3
Cc1cccc(COC[C@H](Cc2ccccc2)N2CCN(C(=O)c3cc(Cl)cc(Cl)c3)CCC2=O)c1	SIRT5 inh 41 (no result: ERAP1 inh, PGC1a acetyl inh)
C#CCOCCOCCOCCNc1nc(N2CCN(C(=O)CCCCCCCCCCNC(=O)Cn3cc(C[C@@H](C)O)nn3)CC2)nc(N2CCN(C(=O)CCCCCCCCCCNC(=O)[C@H](CO)n3cc(CCCSC)nn3)CC2)n1	SIRT5 inh 19.5
CCNC(=O)C[C@H]1CC[C@@H]2[C@H](COc3ccc(NC(=O)Nc4cccc(OC)c4)cc3C(=O)N2C)O1	none (no result: ERAP1 inh, SIRT5 inh)
CCc1ccc(N2C(=O)CN(CC(=O)OC)C2=S)cc1	none (no result: PGC1a acetyl inh)
O=C(NCc1ccco1)C1CCCN1C(=O)Nc1cccc(Cl)c1 (stereo not given)	FGF22 binding 43
COc1ccc2c3c([nH]c2c1)[C@H](CO)N(C(=O)C1CCC1)CC31CCN(C(=O)NC(C)C)CC1	none (no result: PGC1a acetyl inh, FN deposition inh)
O=C(c1ccc([N+](=O)[O-])cc1)N1CCSC1c1ccc(Br)cc1 (stereo not given)	none
CC1(C(=O)Nc2cccc(C(F)(F)F)c2)Cc2c(-c3cccc(C(F)(F)F)c3)ccnc2O1 (stereo not given)	SIRT5 inh 21
Cc1ccc2nc(Cl)c(C#N)cc2c1	FGF22 binding 43.4
CS(=O)(=O)Nc1ccc2c(c1)[C@H]1C[C@H](CC(=O)NCc3ccccc3)O[C@H](CO)[C@H]1O2	SIRT5 inh 16 (no result: PGC1a acetyl inh)
O=C(NCc1cccnc1)c1ccc(Cn2c(=S)[nH]c3ccc(Br)cc3c2=O)cc1	SIRT5 inh 16
COc1cccc(C(=O)Nc2ccc3c(c2)C(=O)N(C)C[C@H](OC)[C@@H](C)CN(CCc2ccccc2)[C@@H](C)CO3)c1	SIRT5 inh 18 (no result: ERAP1 inh)
CCCC#Cc1cnc2c(c1)C(=O)N([C@H](C)CO)C[C@H](C)[C@@H](CN(C)C(=O)c1ccccc1)O2	none
CCN(CC)C(=O)Cn1cc(C(=O)C(=O)N2CC=C(c3ccccc3)CC2)c2ccccc21	FGF22 binding 43.2
CCNc1nc(SC(C)C(=O)Nc2ccccc2)nc(N(C)C)n1 (stereo not given)	FGF22 binding 43
CCCNC(=O)N1C[C@H](C)[C@H](OC)CN(C)C(=O)c2ccc(NS(C)(=O)=O)cc2OC[C@H]1C	none
Cc1noc(C)c1NC(=O)Nc1cccc2c1O[C@@H](CN(C)C(=O)Nc1ccccc1)[C@H](C)CN([C@@H](C)CO)C2=O	none (no result: FN deposition inh)
Nc1cccc2cc(S(=O)(=O)O)ccc12	SIRT5 inh 57.2
CNC(=O)C1CC(=O)N(c2ccc(OCC(=O)NCc3ccccc3)cc2)C1 (stereo not given)	SIRT5 inh 24.6
CC(C)CC1C(=O)N(Cc2cn(CC3CCCCC3)nn2)CCS(=O)(=O)N1Cc1ccc(-c2ccc(Cl)c(Cl)c2)cc1 (stereo not given)	SIRT5 inh 19 (no result: FGF22 binding, PGC1a acetyl inh)
CC(C)CC#Cc1cnc2c(c1)C(=O)N([C@H](C)CO)C[C@H](C)[C@H](CN(C)C(=O)c1cnccn1)O2	none
CCCNC(=O)C[C@H]1CC[C@H]2[C@@H](COC[C@@H](O)CN2C(=O)Nc2cccc(Cl)c2)O1	none
O=C1CCN(CCCN2CCC(=O)NC2=S)C(=S)N1	FGF22 binding 44 (no result: SIRT5 inh)
O=C(C[C@H]1CC[C@H]2[C@@H](COC[C@@H](O)CN2CC2CC2)O1)NCC1CC1	none (no result: FGF22 binding)
O=C(O)CCCNc1n[nH]c(=O)[nH]c1=O	FGF22 binding 42.9 (no result: FN deposition inh)
Cc1nn(-c2ccccc2)c(C)c1/C=N/n1c(-c2ccncc2)n[nH]c1=S	none (no result: PGC1a acetyl inh, FN deposition inh)
CCOc1cccc(C(=O)NC2CCCCC2)c1	SIRT5 inh 22 (no result: FN deposition inh)
COc1ccc(Cl)cc1C(=O)NNC(=O)CSc1nncn1C	FGF22 binding 43.2 (no result: SIRT5 inh)
COc1ccc(Cl)cc1NC(=O)CSc1nc(Nc2ccccc2)nc(N2CCOCC2)n1	FN deposition inh 30.6 (no result: PGC1a acetyl inh)
C[C@@H]1CN([C@H](C)CO)S(=O)(=O)c2ccc(-c3cccc(F)c3)cc2O[C@@H]1CN(C)S(=O)(=O)c1ccccc1	SIRT5 inh 16.3 (no result: FN deposition inh)
CCNC(=O)[C@@H]1[C@@H](CO)[C@@H]2Cn3c(ccc(-c4ccccc4F)c3=O)[C@H]1N2CC	none (no result: PGC1a acetyl inh, FN deposition inh)
COc1ccc(CN(C(=O)Cn2nnc(-c3ccc(C)o3)n2)C(C(=O)NCC2CCCO2)c2ccco2)cc1 (stereo not given)	SIRT5 inh 112
O=C(NC1=NCCS1)C12CC3CC(CC(C3)C1)C2	none
CC=Cc1ccc2n(c1=O)C[C@H]1[C@H](CO)[C@@H](C(=O)NCC)[C@@H]2N1Cc1cccc(Cl)c1 (mixture of isomers)	none (no result: PGC1a acetyl inh, FN deposition inh)
